According to ChEMBL document CHEMBL1136887, “Synthesis and evaluation of pharmacological profile of 1-aryl-6,7-dimethoxy-3,4-dihydroisoquinoline-2(1H)-sulfonamides” (Bioorg Med Chem, 2009):

Columns and labels:
Mus musculus [1] = test: Anticonvulsant activity in ip dosed DBA/2 mouse assessed as inhibition of auditory stimulation-induced tonic seizures administered 30 mins before auditory stimulation; assay type: functional; conditions: DBA/2, ip
Summary of the method: (§1)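 DBA/2 mice (8-12 g, 22-25 days old, either sex), groups of 10, given vehicle or drug ip and exposed to auditory stimulation 30 min later. Latency to and incidence of each seizure phase scored. ED50 per seizure phase derived from dose–response curves by Litchfield–Wilcoxon, with 95% confidence limits; at least 32 animals per ED50. Fisher's exact test used for incidence.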

Mus musculus [2] = test: Anticonvulsant activity in ip dosed DBA/2 mouse assessed as inhibition of auditory stimulation-induced clonic seizures administered 30 mins before auditory stimulation; assay type: functional; conditions: DBA/2, ip; summary of the method: as §1
Carbonic anhydrase 9 = Carbonic anhydrase 9 (Homo sapiens, UniProt Q16790); test: Inhibition of human recombinant carbonic anhydrase 9 catalytic domain by stopped flow CO2 hydration method

| Ki (Carbonic anhydrase 9) | SMILES | ED50 (Mus musculus [1]) | ED50 (Mus musculus [2]) |
| --- | --- | --- | --- |
|  | COc1cc2c(cc1OC)C(c1ccc(Cl)cc1)N(C(C)=O)CC2 (stereo not drawn) | 2.39 µmol/kg | 4.18 µmol/kg |
|  | COc1cc2c(cc1OC)C(c1ccc(Cl)cc1)NCC2 (stereo not drawn) | 19.3 µmol/kg | 20.1 µmol/kg |
|  | COc1cc2c(cc1OC)C(c1ccc(F)cc1)N(S(N)(=O)=O)CC2 (stereo not drawn) | 41.8 µmol/kg | > 100 µmol/kg |
|  | COc1cc2c(cc1OC)C(c1ccccc1)N(S(N)(=O)=O)CC2 (stereo not drawn) | 7.82 µmol/kg | > 100 µmol/kg |
|  | CC1(C)O[C@@H]2[C@@H](CO[C@@]3(COS(N)(=O)=O)OC(C)(C)O[C@@H]23)O1 [TOPIRAMATE] | 18 µmol/kg | 35.7 µmol/kg |
| 4.98 µM | COc1cc2c(cc1OC)C(c1ccc(C#N)cc1)N(S(N)(=O)=O)CC2 (stereo not drawn) | > 100 µmol/kg | > 100 µmol/kg |
|  | COc1cc2c(cc1OC)C(c1ccc(C)cc1)NCC2 (stereo not drawn) | 36.5 µmol/kg | 48.6 µmol/kg |
|  | COc1cc2c(cc1OC)C(c1ccc(Br)cc1)NCC2 (stereo not drawn) | 12.5 µmol/kg | 30.6 µmol/kg |
| 6.45 µM | COc1cc2c(cc1OC)C(c1cccc([N+](=O)[O-])c1)N(S(N)(=O)=O)CC2 (stereo not drawn) | > 100 µmol/kg | > 100 µmol/kg |
|  | COc1cc2c(cc1OC)C(c1cccc(N)c1)NCC2 (stereo not drawn) | 18.2 µmol/kg | 40.4 µmol/kg |
|  | COc1cc2c(cc1OC)C(c1ccc([N+](=O)[O-])cc1)NCC2 (stereo not drawn) | 56.1 µmol/kg | 101 µmol/kg |
| 6.75 µM | COc1cc2c(cc1OC)C(c1ccc(C)cc1)N(S(N)(=O)=O)CC2 (stereo not drawn) | 51.7 µmol/kg | 97.1 µmol/kg |
|  | COc1cc2c(cc1OC)C(c1ccc(F)cc1)NCC2 (stereo not drawn) | 26.4 µmol/kg | 57.8 µmol/kg |
|  | COc1cc2c(cc1OC)C(c1ccccc1)NCC2 (stereo not drawn) | 19.3 µmol/kg | 44.8 µmol/kg |
| 7.54 µM | COc1cc2c(cc1OC)C(c1ccc(Cl)cc1)N(S(N)(=O)=O)CC2 (stereo not drawn) | 7.25 µmol/kg | 23.5 µmol/kg |
| 8.2 µM | COc1cc2c(cc1OC)C(c1ccc(Br)cc1)N(S(N)(=O)=O)CC2 (stereo not drawn) | 67.3 µmol/kg | > 100 µmol/kg |
|  | COc1cc2c(cc1OC)C(c1ccc(N)cc1)N(S(N)(=O)=O)CC2 (stereo not drawn) | 3.6 µmol/kg | 17.7 µmol/kg |
| 0.48 µM | COc1cc2c(cc1OC)C(c1ccc([N+](=O)[O-])cc1)N(S(N)(=O)=O)CC2 (stereo not drawn) | > 100 µmol/kg | > 100 µmol/kg |
| 8.13 µM | COc1cc2c(cc1OC)C(c1cccc(N)c1)N(S(N)(=O)=O)CC2 (stereo not drawn) | 65.8 µmol/kg | > 100 µmol/kg |
|  | COc1cc2c(cc1OC)C(c1cccc([N+](=O)[O-])c1)NCC2 (stereo not drawn) | 7.2 µmol/kg | 19.3 µmol/kg |
|  | COc1cc2c(cc1OC)C(c1ccc(N)cc1)NCC2 (stereo not drawn) | 28.6 µmol/kg | 46.6 µmol/kg |
|  | COc1cc2c(cc1OC)C(c1ccc(Br)cc1)N(C(=O)CN1CCCCC1)CC2 (stereo not drawn) | 8.17 µmol/kg | 12.7 µmol/kg |
|  | COc1cc2c(cc1OC)C(c1ccc(C#N)cc1)NCC2 (stereo not drawn) | 48.6 µmol/kg | > 100 µmol/kg |
